Laboratory results as given in ChEMBL document CHEMBL3588845, “Protozoan Parasite Growth Inhibitors Discovered by Cross-Screening Yield Potent Scaffolds for Lead Discovery” (J Med Chem, 2015).

Assays:
Plasmodium falciparum [1] = experiment: Antiparasite activity against Plasmodium falciparum D6 assessed as growth inhibition incubated for 72 hrs by SYBR green fluorescence assay; type: functional, organism-based; conditions: D6, 72 h
Leishmania major [2] = experiment: Antiparasite activity against luciferase-expressing Leishmania major amastigotes isolated from infected in mouse RAW264.7 cells assessed as growth inhibition incubated for 96 hrs by luciferase reporter gene assay; type: functional, organism-based; conditions: RAW264.7, 96 h
Leishmania major [3] = experiment: Antiparasite activity against Leishmania major promastigotes assessed as growth inhibition incubated for 44 hrs by alamar blue dye based fluorescence assay; type: functional, organism-based
[4] = Toxicity against human HepG2 cells incubated for 48 hrs by MTT assay; type: cell-based; conditions: read-out: TC50
[5] = Aqueous solubility of the compound; type: physicochemical; conditions: buffer
Summary of the method: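 Aqueous solubility measured as thermodynamic solubility.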

Trypanosoma brucei [6] = experiment: Antiparasite activity against Trypanosoma brucei 427 assessed as growth inhibition incubated for 48 hrs by PrestoBlue based fluorescence assay; type: functional, organism-based; conditions: Trypanosoma brucei, 427, 48 h
Trypanosoma cruzi [7] = experiment: Antiparasite activity against Trypanosoma cruzi Tulahuen expressing beta-galactosidase assessed as growth inhibition incubated for 96 hrs by CPRG dye based assay; type: functional, organism-based
[8] = Protein binding in plasma (unknown origin) assessed as fraction unbound; type: ADME, cell-free
Trypanosoma cruzi [9] = experiment: Antiparasite activity against Trypanosoma cruzi Tulahuen expressing beta-galactosidase assessed as growth inhibition at 10 uM incubated for 96 hrs by CPRG dye based assay; type: functional; conditions: read-out: GI
Hepatocyte = experiment: Intrinsic clearance in rat hepatocytes assessed per 10^6 cells; type: ADME, cell-based
Plasmodium falciparum [10] = experiment: Antiparasite activity against drug resistant Plasmodium falciparum C235 assessed as growth inhibition incubated for 72 hrs by SYBR green fluorescence assay; type: functional, organism-based; conditions: C235, 72 h
Plasmodium falciparum [11] = experiment: Antiparasite activity against drug resistant Plasmodium falciparum W2 assessed as growth inhibition incubated for 72 hrs by SYBR green fluorescence assay; type: functional, organism-based; conditions: W2, 72 h
Trypanosoma brucei [12] = experiment: Antiparasite activity against Trypanosoma brucei 427 assessed as growth inhibition at 5 uM incubated for 48 hrs by PrestoBlue based fluorescence assay; type: functional; conditions: Trypanosoma brucei, 427, 48 h; read-out: GI

Fc1cccc(COc2ccc(Nc3ncnc4ccc(-c5cccc(N6CCOCC6)c5)cc34)cc2Cl)c1
EC50 (Plasmodium falciparum [1]): 230 nM | EC50 (Leishmania major [2]): 8000 nM | EC50 (Leishmania major [3]): 3000 nM | CC50 at 48 h [4]: > 15000 nM | solubility [5]: < 1 µM | EC50 (Trypanosoma brucei [6]): 42 nM | EC50 (Trypanosoma cruzi [7]): 1800 nM | Fu [8]: < 1%

CN1CCN(S(=O)(=O)c2ccc(-c3ccc4ncnc(Nc5ccc(OCc6cccc(F)c6)c(Cl)c5)c4c3)cc2)CC1
EC50 (Plasmodium falciparum [1]): 27 nM | inhibition of growth at 10 µM (Trypanosoma cruzi [9]): 60% | EC50 (Leishmania major [2]): 1600 nM | EC50 (Leishmania major [3]): 2800 nM | CC50 at 48 h [4]: > 15000 nM

O=S(=O)(c1ccc(-c2ccc3ncnc(Nc4ccc(OCc5ccccc5)c(Cl)c4)c3c2)cc1)N1CCOCC1
EC50 (Plasmodium falciparum [1]): 260 nM | inhibition of growth at 10 µM (Trypanosoma cruzi [9]): 9.5% | EC50 (Leishmania major [2]): > 15000 nM | EC50 (Leishmania major [3]): 500 nM | CC50 at 48 h [4]: > 15000 nM | EC50 (Trypanosoma brucei [6]): 1400 nM

O=S(=O)(c1ccc(-c2ccc3nccc(Nc4ccc(OCc5ccccc5)c(Cl)c4)c3c2)cc1)N1CCOCC1
CLH (Hepatocyte): 13.93 µL/min | EC50 (Plasmodium falciparum [1]): 32 nM | EC50 (Plasmodium falciparum [10]): 54 nM | EC50 (Leishmania major [2]): 3400 nM | EC50 (Leishmania major [3]): 200 nM | CC50 at 48 h [4]: > 5000 nM | solubility [5]: < 1 µM | EC50 (Plasmodium falciparum [11]): 110 nM | EC50 (Trypanosoma brucei [6]): 2100 nM | EC50 (Trypanosoma cruzi [7]): 49000 nM | Fu [8]: < 1%

CN1CCN(S(=O)(=O)c2ccc(-c3ccc4c(Nc5ccc(OCc6cccc(F)c6)c(Cl)c5)ccnc4c3)cc2)CC1
EC50 (Plasmodium falciparum [1]): 19 nM | EC50 (Plasmodium falciparum [10]): 39 nM | EC50 (Leishmania major [2]): 1600 nM | EC50 (Leishmania major [3]): 1000 nM | CC50 at 48 h [4]: > 4000 nM | EC50 (Plasmodium falciparum [11]): 42 nM | EC50 (Trypanosoma brucei [6]): 79 nM | EC50 (Trypanosoma cruzi [7]): 730 nM | Fu [8]: < 1%

Fc1cccc(COc2ccc(Nc3nccc4ccc(-c5cccc(N6CCOCC6)c5)cc34)cc2Cl)c1
EC50 (Plasmodium falciparum [1]): 2600 nM | EC50 (Plasmodium falciparum [10]): 6100 nM | inhibition of growth at 5 µM (Trypanosoma brucei [12]): 0.1% | EC50 (Leishmania major [2]): 6000 nM | EC50 (Leishmania major [3]): > 15000 nM | CC50 at 48 h [4]: > 28000 nM | EC50 (Plasmodium falciparum [11]): 19000 nM | EC50 (Trypanosoma cruzi [7]): > 50000 nM

Fc1cccc(COc2ccc(Nc3nccc4cc(-c5cccc(N6CCOCC6)c5)ccc34)cc2Cl)c1
EC50 (Plasmodium falciparum [1]): 2800 nM | EC50 (Plasmodium falciparum [10]): 4700 nM | inhibition of growth at 5 µM (Trypanosoma brucei [12]): 12% | EC50 (Leishmania major [2]): 2200 nM | EC50 (Leishmania major [3]): > 15000 nM | CC50 at 48 h [4]: > 28000 nM | EC50 (Plasmodium falciparum [11]): 19000 nM | EC50 (Trypanosoma cruzi [7]): > 50000 nM

CN1CCCN(S(=O)(=O)c2ccc(-c3ccc4c(Nc5ccc(OCc6cccc(F)c6)c(Cl)c5)cnnc4c3)cc2)CC1
CLH (Hepatocyte): 36.72 µL/min | EC50 (Plasmodium falciparum [1]): 3 nM | EC50 (Plasmodium falciparum [10]): 5 nM | EC50 (Leishmania major [2]): 240 nM | EC50 (Leishmania major [3]): 6400 nM | CC50 at 48 h [4]: 15000 nM | solubility [5]: < 1 µM | EC50 (Plasmodium falciparum [11]): 13 nM | EC50 (Trypanosoma brucei [6]): 210 nM | EC50 (Trypanosoma cruzi [7]): 49000 nM | Fu [8]: < 1%

CN1CCN(S(=O)(=O)c2ccc(-c3ccc4c(Nc5ccc(OCc6cccc(F)c6)c(Cl)c5)nncc4c3)cc2)CC1
EC50 (Plasmodium falciparum [1]): 45 nM | EC50 (Plasmodium falciparum [10]): 76 nM | EC50 (Leishmania major [2]): > 15000 nM | EC50 (Leishmania major [3]): 1300 nM | CC50 at 48 h [4]: > 15000 nM | EC50 (Plasmodium falciparum [11]): 130 nM | EC50 (Trypanosoma brucei [6]): 1200 nM | EC50 (Trypanosoma cruzi [7]): 18000 nM

CN1CCCN(S(=O)(=O)c2ccc(-c3ccc4cnnc(Nc5ccc(OCc6cccc(F)c6)c(Cl)c5)c4c3)cc2)CC1
EC50 (Plasmodium falciparum [1]): 94 nM | EC50 (Plasmodium falciparum [10]): 180 nM | EC50 (Leishmania major [2]): 5600 nM | EC50 (Leishmania major [3]): > 15000 nM | CC50 at 48 h [4]: 14000 nM | EC50 (Plasmodium falciparum [11]): 250 nM | EC50 (Trypanosoma brucei [6]): 620 nM | EC50 (Trypanosoma cruzi [7]): 17000 nM

CN1CCCN(S(=O)(=O)c2ccc(-c3ccc4c(Nc5ccc(OCc6cccc(F)c6)c(Cl)c5)nncc4c3)cc2)CC1
EC50 (Plasmodium falciparum [1]): 29 nM | EC50 (Plasmodium falciparum [10]): 45 nM | EC50 (Leishmania major [2]): 1100 nM | EC50 (Leishmania major [3]): 410 nM | CC50 at 48 h [4]: 3400 nM | EC50 (Plasmodium falciparum [11]): 64 nM | EC50 (Trypanosoma brucei [6]): 510 nM | EC50 (Trypanosoma cruzi [7]): 1300 nM

N#Cc1cnc2ccc(-c3cccc(N4CCOCC4)c3)cc2c1Nc1ccc(OCc2cccc(F)c2)c(Cl)c1
EC50 (Plasmodium falciparum [1]): 480 nM | EC50 (Plasmodium falciparum [10]): 730 nM | inhibition of growth at 5 µM (Trypanosoma brucei [12]): 49% | EC50 (Leishmania major [2]): > 15000 nM | EC50 (Leishmania major [3]): > 15000 nM | CC50 at 48 h [4]: > 15000 nM | EC50 (Plasmodium falciparum [11]): 1000 nM | EC50 (Trypanosoma cruzi [7]): > 50000 nM

N#Cc1cnc2ccc(-c3cccc(N4CCOCC4)c3)cc2c1Nc1ccc(OCc2ccccc2)c(Cl)c1
EC50 (Plasmodium falciparum [1]): 970 nM | EC50 (Plasmodium falciparum [10]): 970 nM | EC50 (Leishmania major [2]): > 15000 nM | EC50 (Leishmania major [3]): > 15000 nM | CC50 at 48 h [4]: > 15000 nM | EC50 (Plasmodium falciparum [11]): 820 nM | EC50 (Trypanosoma brucei [6]): 760 nM | EC50 (Trypanosoma cruzi [7]): > 50000 nM

N#Cc1cnc2ccc(-c3ccc(S(=O)(=O)N4CCOCC4)cc3)cc2c1Nc1ccc(OCc2cccc(F)c2)c(Cl)c1
EC50 (Plasmodium falciparum [1]): 160 nM | EC50 (Plasmodium falciparum [10]): 240 nM | inhibition of growth at 5 µM (Trypanosoma brucei [12]): 15% | EC50 (Leishmania major [2]): > 15000 nM | EC50 (Leishmania major [3]): > 15000 nM | CC50 at 48 h [4]: > 15000 nM | EC50 (Plasmodium falciparum [11]): 300 nM | EC50 (Trypanosoma cruzi [7]): > 50000 nM

N#Cc1cnc2ccc(-c3ccc(S(=O)(=O)N4CCOCC4)cc3)cc2c1Nc1ccc(OCc2ccccc2)c(Cl)c1
EC50 (Plasmodium falciparum [1]): 280 nM | EC50 (Plasmodium falciparum [10]): 410 nM | inhibition of growth at 5 µM (Trypanosoma brucei [12]): 33% | EC50 (Leishmania major [2]): > 15000 nM | EC50 (Leishmania major [3]): > 15000 nM | CC50 at 48 h [4]: > 15000 nM | EC50 (Plasmodium falciparum [11]): 580 nM | EC50 (Trypanosoma cruzi [7]): > 50000 nM

CN1CCN(S(=O)(=O)c2ccc(-c3ccc4ncc(C#N)c(Nc5ccc(OCc6cccc(F)c6)c(Cl)c5)c4c3)cc2)CC1
EC50 (Plasmodium falciparum [1]): 82 nM | EC50 (Plasmodium falciparum [10]): 110 nM | EC50 (Leishmania major [2]): > 15000 nM | EC50 (Leishmania major [3]): > 15000 nM | CC50 at 48 h [4]: > 15000 nM | EC50 (Plasmodium falciparum [11]): 200 nM | EC50 (Trypanosoma brucei [6]): 1100 nM | EC50 (Trypanosoma cruzi [7]): > 50000 nM

CN1CCN(S(=O)(=O)c2ccc(-c3ccc4ncc(C#N)c(Nc5ccc(OCc6ccccc6)c(Cl)c5)c4c3)cc2)CC1
EC50 (Plasmodium falciparum [1]): 210 nM | EC50 (Plasmodium falciparum [10]): 260 nM | EC50 (Leishmania major [2]): > 15000 nM | EC50 (Leishmania major [3]): 4100 nM | CC50 at 48 h [4]: > 15000 nM | EC50 (Plasmodium falciparum [11]): 510 nM | EC50 (Trypanosoma brucei [6]): 1900 nM | EC50 (Trypanosoma cruzi [7]): > 50000 nM

CN1CCCN(S(=O)(=O)c2ccc(-c3ccc4ncc(C#N)c(Nc5ccc(OCc6cccc(F)c6)c(Cl)c5)c4c3)cc2)CC1
CLH (Hepatocyte): 37.95 µL/min | EC50 (Plasmodium falciparum [1]): 47 nM | EC50 (Plasmodium falciparum [10]): 66 nM | EC50 (Leishmania major [2]): 1600 nM | EC50 (Leishmania major [3]): 920 nM | CC50 at 48 h [4]: > 15000 nM | EC50 (Plasmodium falciparum [11]): 100 nM | EC50 (Trypanosoma brucei [6]): 350 nM | EC50 (Trypanosoma cruzi [7]): 90 nM | Fu [8]: < 1%

CN1CCCN(S(=O)(=O)c2ccc(-c3ccc4ncc(C#N)c(Nc5ccc(OCc6ccccc6)c(Cl)c5)c4c3)cc2)CC1
EC50 (Plasmodium falciparum [1]): 58 nM | EC50 (Plasmodium falciparum [10]): 58 nM | EC50 (Leishmania major [2]): 2300 nM | EC50 (Leishmania major [3]): 1600 nM | CC50 at 48 h [4]: 13000 nM | EC50 (Plasmodium falciparum [11]): 84 nM | EC50 (Trypanosoma brucei [6]): 430 nM | EC50 (Trypanosoma cruzi [7]): 950 nM
